ChEMBL document CHEMBL3588826, “Chimeric derivatives of functionalized amino acids and α-aminoamides: compounds with anticonvulsant activity in seizure models and inhibitory actions on central, peripheral, and cardiac isoforms of voltage-gated sodium channels” (Bioorg Med Chem, 2015)
Active and inactive are the calls of the source. The rule behind the calls is not given here.

Columns and labels:
Cytochrome P450 2D6 = Cytochrome P450 2D6 (Homo sapiens, UniProt P10635); test: Inhibition of human CYP2D6 at 10 uM; assay type: ADME
How it was run: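 Test compound at 10 μM against a human CYP450 panel (CYP1A2, 2B6, 2C8, 2C9, 2C19, 2D6, 3A4/5). Direct inhibition was measured, and time-dependent inhibition was measured after a 30-min preincubation.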

[1] = Protective index, ratio of TD50 for behavioural toxicity in po dosed albino Sprague-Dawley rat to ED50 for anticonvulsant activity in po dosed MES albino Sprague-Dawley rat model; assay type: organism-based; conditions: in vivo, read-out: Ratio TD50/ED50
How it was run: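 Male albino Sprague-Dawley rats were dosed ip or orally. Protective index = TD50/ED50, the ED50 taken from maximal electroshock by the same route.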

Rattus norvegicus [2] = species on record: Rattus norvegicus; test: Inhibition of voltage-gated sodium channel in rat embryonic cortical neurons assessed as decrease in fraction of current available at 10 uM measured at -50 mV by whole cell patch-clamp electrophysiology
How it was run: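 Embryonic cortical neurons were treated with 10 μM compound or 0.1% DMSO, whole-cell voltage clamp at room temperature. Slow inactivation was assessed at −50 mV, with the fraction inactivated taken as 1 minus the normalized INa. Student's t-test; 5–8 cells per condition.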

[3] = Protective index, ratio of TD50 for neurotoxicity in ip dosed albino Carworth Farms No. 1 mouse to ED50 for anticonvulsant activity in ip dosed MES albino Carworth Farms No. 1 mouse model; assay type: toxicity, organism-based; conditions: in vivo, read-out: Ratio TD50/ED50
How it was run: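 Male albino Carworth Farms No. 1 mice were dosed ip. Protective index = TD50/ED50, the ED50 taken from the ip maximal electroshock test.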

Rattus norvegicus [4] = test: Ratio of NOAEL in Sprague-Dawley rat to ED50 for anticonvulsant activity in po dosed Sprague-Dawley rat by MES test
How it was run: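 Non-GLP 7-day repeated-dose study in female Sprague-Dawley rats, given by oral gavage at 20, 60 and 180 mg/kg/day. Endpoints: weight bearing, gait coordination, respiratory rate, relative organ weights, clinical chemistry and gross pathology, giving a NOAEL. The ratio divides the NOAEL by the oral MES ED50.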

CAD = test: Frequency-dependent inhibition of voltage-gated sodium channel in mouse CAD cells assessed as decrease in current amplitude at 30 uM by whole cell patch-clamp electrophysiology; assay type: cell-based
How it was run: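 CAD cells, whole-cell voltage clamp at room temperature, with compound at 1, 10 or 30 μM against 0.1% DMSO. Thirty identical test pulses were given at 10 Hz. Current was normalized as peak at pulse N over pulse 1, and the maximal decrement was read at the end of the train. One-way ANOVA with Dunnett's test; 4–10 cells per condition.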

[5] = target: Sodium channel protein type 9 subunit alpha (Homo sapiens) (UniProt Q15858); test: Inhibition of human Nav1.7 expressed in HEK293 cells assessed as half-maximal voltage for steady state fast-inactivation at 10 uM by whole cell patch-clamp electrophysiology (reference value: -61.11 +/-3.02 mV); assay type: cell-based
Mus musculus = test: Anticonvulsant activity in ip dosed corneal kindled seizure mouse model measured after 0.25 hrs; assay type: functional
Rattus norvegicus [6] = test: Anticonvulsant activity in ip dosed albino Sprague-Dawley rat measured at 2 hrs by maximal electroshock seizure test; assay type: functional
How it was run: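 Screened under the NIH Anticonvulsant Screening Program in male rodents, with mice and rats dosed ip and rats also dosed po. Maximal electroshock (MES) and 6 Hz (32 mA) psychomotor seizure tests were run.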

Rattus norvegicus [7] = test: Anticonvulsant activity in po dosed albino Sprague-Dawley rat measured at 2 hrs by maximal electroshock seizure test; assay type: functional
How it was run: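 Screened under the NIH anticonvulsant program in male albino Carworth Farms No. 1 mice (ip) and male albino Sprague-Dawley rats (ip or oral). Protection tested by maximal electroshock or 6 Hz (32 mA) psychomotor stimulation.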

[8] = Behavioural toxicity in ip dosed albino Sprague-Dawley rat measured at 2 hrs; assay type: organism-based; conditions: in vivo
Rattus norvegicus [9] = test: Toxicity in po dosed Sprague-Dawley rat assessed as changes in body weight administered via gavage; assay type: organism-based; conditions: in vivo
[10] = Protective index, ratio of TD50 for behavioural toxicity in ip dosed albino Sprague-Dawley rat to ED50 for anticonvulsant activity in ip dosed MES albino Sprague-Dawley rat model; assay type: organism-based; conditions: in vivo, read-out: Ratio TD50/ED50
How it was run: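 Male albino Sprague-Dawley rats were dosed ip or orally. […] Protective index = TD50/ED50, the ED50 taken from maximal electroshock by the same route.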

[11] = target: T1, Sodium channel protein type 5 subunit alpha (Homo sapiens, UniProt Q14524); test: Inhibition of human Nav1.5 expressed in HEK293 cells assessed as transition of channels to slow-inactivated state at 10 uM measured at -50 mV by whole cell patch-clamp electrophysiology; assay type: cell-based; conditions: hek293, 10 µM
How it was run: (§1)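 HEK293 cells stably expressing hNav1.1, rNav1.3, hNav1.7 or hNav1.5 were grown in DMEM with 10% FBS. Recordings were whole-cell voltage clamp at room temperature, with 10 μM compound versus 0.1% DMSO. Slow inactivation at −50 mV was calculated as 1 minus normalized peak INa. Nav1.5 used hyperpolarized protocols. Data are from 5–6 cells.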

[12] = target: Sodium channel protein type 1 subunit alpha (Homo sapiens) (UniProt P35498); test: Inhibition of human Nav1.1 expressed in HEK293 cells assessed as transition of channels to slow-inactivated state at 10 uM measured at -50 mV by whole cell patch-clamp electrophysiology; assay type: cell-based; how it was run: as §1
[13] = Half life in Sprague-Dawley rat at 5 mg/kg, iv; assay type: ADME, organism-based; conditions: in vivo
How it was run: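 Pharmacokinetics in Sprague-Dawley rats given a single iv dose of 5 mg/kg or an oral dose of 20 mg/kg.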

[14] = Inhibition of voltage-gated sodium channel in mouse CAD cells assessed as transition of channels to slow-inactivated state measured at +20 mV by whole cell patch-clamp electrophysiology; assay type: cell-based
How it was run: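 CAD cells were grown in Ham's F12/DMEM with 10% FBS at 37 °C and 5% CO2, then recorded by whole-cell voltage clamp at room temperature. A concentration range of compound was tested versus 0.1% DMSO. Slow inactivation was measured at −50 and +20 mV, and IC50 was derived from concentration-response curves.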

Rattus norvegicus [15] = test: Anticonvulsant activity in ip dosed rat assessed as decrease in partial complex or temporal lobe seizures by hippocampal kindeld seizure test; assay type: functional
Rattus norvegicus [16] = test: Toxicity in po dosed Sprague-Dawley rat assessed as changes in respiratory rate administered via gavage; assay type: organism-based; conditions: in vivo
How it was run: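 Non-GLP 7-day repeated-dose study in female Sprague-Dawley rats given oral gavage at 20, 60 and 180 mg/kg/day. Endpoints were weight bearing, gait coordination, respiratory rate, relative organ weights, clinical chemistry and gross pathology, with NOAEL determined.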

[17] = target: T1, Sodium channel protein type 5 subunit alpha; test: Inhibition of human Nav1.5 expressed in HEK293 cells assessed as half-maximal voltage for steady state activation at 10 uM by whole cell patch-clamp electrophysiology (reference value: -55.71 +/-3.81 mV); assay type: cell-based; conditions: hek293, 10 µM
Rattus norvegicus [18] = test: Toxicity in po dosed Sprague-Dawley rat assessed as increase in liver weight administered via gavage; assay type: organism-based; conditions: in vivo
How it was run: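 Non-GLP repeated-dose study: female Sprague-Dawley rats given compound by oral gavage once daily for 7 days at 20, 60 and 180 mg/kg/day. Endpoints included weight bearing, gait coordination, respiratory rate, relative organ weights (liver, spleen, thymus), clinical chemistry and gross pathology; NOAEL derived.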

[19] = target: Sodium channel protein type 3 subunit alpha (Rattus norvegicus) (UniProt P08104); test: Inhibition of rat Nav1.3 expressed in HEK293 cells assessed as transition of channels to slow-inactivated state at 10 uM measured at -50 mV by whole cell patch-clamp electrophysiology; assay type: cell-based; how it was run: as §1
Chain of Sodium channel protein type 3 subunit alpha (Rattus norvegicus) (P08104 whole entry): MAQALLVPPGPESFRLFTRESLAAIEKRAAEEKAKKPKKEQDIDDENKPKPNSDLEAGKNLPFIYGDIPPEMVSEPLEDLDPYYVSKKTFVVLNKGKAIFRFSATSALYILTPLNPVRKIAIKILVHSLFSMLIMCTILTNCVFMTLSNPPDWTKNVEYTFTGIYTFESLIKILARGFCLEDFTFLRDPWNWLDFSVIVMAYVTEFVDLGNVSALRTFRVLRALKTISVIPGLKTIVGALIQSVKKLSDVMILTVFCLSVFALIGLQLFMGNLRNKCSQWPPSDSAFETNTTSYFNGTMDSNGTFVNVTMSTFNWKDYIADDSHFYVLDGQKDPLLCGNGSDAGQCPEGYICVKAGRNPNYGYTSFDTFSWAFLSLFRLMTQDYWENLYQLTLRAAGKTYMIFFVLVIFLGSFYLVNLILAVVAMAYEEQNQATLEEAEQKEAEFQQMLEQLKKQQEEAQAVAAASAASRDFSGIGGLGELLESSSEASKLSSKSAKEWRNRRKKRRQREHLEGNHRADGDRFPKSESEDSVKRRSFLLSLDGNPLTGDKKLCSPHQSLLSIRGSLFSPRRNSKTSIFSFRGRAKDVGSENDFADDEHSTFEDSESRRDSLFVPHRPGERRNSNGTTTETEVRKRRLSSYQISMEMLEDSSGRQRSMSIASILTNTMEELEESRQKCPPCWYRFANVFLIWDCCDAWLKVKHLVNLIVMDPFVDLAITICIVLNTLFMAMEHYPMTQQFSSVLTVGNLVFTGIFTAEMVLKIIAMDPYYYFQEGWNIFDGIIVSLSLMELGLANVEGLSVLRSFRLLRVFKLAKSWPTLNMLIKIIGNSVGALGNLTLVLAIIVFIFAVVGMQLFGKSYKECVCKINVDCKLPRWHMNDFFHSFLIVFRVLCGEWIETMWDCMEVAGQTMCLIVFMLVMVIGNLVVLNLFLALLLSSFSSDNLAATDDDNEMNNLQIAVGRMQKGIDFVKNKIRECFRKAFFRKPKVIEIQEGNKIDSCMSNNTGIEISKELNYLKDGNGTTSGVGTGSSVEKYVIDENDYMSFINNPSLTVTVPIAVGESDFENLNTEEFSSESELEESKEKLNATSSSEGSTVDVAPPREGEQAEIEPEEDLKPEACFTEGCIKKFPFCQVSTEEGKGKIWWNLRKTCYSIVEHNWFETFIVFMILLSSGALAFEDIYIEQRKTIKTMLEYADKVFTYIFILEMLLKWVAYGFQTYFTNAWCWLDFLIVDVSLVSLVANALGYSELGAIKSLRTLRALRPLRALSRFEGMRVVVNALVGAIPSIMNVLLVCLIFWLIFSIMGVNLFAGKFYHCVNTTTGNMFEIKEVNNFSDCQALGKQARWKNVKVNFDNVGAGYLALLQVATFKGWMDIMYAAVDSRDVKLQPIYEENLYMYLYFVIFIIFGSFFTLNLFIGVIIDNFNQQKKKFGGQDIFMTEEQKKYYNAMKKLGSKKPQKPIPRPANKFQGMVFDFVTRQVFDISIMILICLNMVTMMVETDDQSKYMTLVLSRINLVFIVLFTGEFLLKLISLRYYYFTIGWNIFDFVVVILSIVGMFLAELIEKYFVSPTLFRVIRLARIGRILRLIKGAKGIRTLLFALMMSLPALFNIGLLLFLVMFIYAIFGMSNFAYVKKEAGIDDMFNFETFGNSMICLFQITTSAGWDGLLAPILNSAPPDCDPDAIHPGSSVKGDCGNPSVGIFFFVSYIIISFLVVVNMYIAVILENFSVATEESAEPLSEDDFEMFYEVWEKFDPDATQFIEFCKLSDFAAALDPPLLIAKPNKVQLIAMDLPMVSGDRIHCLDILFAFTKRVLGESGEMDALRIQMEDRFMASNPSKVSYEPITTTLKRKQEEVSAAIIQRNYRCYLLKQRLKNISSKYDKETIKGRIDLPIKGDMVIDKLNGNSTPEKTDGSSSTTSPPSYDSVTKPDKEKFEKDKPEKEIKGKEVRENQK

T1 sequence (Q14524 whole entry): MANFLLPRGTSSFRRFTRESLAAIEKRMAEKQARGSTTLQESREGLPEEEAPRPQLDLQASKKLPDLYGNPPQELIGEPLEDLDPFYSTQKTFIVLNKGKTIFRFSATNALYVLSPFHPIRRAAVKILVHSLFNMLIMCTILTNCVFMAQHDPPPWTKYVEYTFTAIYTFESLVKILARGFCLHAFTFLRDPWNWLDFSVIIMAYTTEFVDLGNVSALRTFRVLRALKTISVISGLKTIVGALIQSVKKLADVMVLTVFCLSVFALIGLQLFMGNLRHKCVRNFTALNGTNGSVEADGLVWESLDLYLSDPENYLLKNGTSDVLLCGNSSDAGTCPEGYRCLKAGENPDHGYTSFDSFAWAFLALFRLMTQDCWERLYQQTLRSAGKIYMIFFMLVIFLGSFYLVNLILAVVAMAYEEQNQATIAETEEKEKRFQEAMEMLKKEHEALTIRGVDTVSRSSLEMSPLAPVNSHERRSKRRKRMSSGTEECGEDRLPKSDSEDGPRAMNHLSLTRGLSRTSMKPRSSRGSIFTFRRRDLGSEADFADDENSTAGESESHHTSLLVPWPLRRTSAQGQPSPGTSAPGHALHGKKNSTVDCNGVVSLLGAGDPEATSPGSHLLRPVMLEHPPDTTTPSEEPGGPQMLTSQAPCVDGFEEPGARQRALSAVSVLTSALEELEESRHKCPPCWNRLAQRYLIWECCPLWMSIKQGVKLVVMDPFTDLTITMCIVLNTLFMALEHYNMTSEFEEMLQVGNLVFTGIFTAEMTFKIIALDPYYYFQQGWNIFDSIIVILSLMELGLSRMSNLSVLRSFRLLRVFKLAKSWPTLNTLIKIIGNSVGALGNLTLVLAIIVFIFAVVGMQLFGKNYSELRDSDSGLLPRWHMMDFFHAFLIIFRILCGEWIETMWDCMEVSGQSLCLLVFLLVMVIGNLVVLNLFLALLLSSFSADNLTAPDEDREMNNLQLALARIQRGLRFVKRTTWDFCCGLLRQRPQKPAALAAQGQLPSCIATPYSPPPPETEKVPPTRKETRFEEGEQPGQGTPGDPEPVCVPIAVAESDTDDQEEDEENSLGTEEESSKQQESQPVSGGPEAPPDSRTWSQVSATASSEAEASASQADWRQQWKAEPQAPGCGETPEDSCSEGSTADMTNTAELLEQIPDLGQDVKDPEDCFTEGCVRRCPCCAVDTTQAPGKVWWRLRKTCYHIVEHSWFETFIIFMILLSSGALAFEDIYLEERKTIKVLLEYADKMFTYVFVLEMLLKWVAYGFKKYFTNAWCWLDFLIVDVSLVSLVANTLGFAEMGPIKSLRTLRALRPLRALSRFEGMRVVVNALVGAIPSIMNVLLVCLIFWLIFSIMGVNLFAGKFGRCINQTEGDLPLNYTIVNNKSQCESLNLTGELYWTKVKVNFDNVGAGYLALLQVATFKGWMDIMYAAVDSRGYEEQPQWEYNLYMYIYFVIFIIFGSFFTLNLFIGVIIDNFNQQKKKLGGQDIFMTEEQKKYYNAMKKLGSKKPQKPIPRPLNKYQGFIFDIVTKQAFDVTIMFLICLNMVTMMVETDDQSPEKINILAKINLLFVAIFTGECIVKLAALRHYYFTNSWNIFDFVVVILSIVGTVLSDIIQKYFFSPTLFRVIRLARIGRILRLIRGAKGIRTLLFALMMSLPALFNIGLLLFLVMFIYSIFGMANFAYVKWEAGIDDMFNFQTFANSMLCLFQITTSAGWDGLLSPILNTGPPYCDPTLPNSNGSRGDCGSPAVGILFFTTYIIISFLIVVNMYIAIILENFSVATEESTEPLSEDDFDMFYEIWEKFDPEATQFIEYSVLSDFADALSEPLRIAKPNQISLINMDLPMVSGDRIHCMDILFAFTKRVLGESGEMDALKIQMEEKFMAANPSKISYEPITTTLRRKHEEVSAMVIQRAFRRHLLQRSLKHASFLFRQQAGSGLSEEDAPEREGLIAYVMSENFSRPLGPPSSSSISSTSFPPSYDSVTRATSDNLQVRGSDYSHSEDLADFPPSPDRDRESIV
Chain of Cytochrome P450 2D6 (P10635 whole entry): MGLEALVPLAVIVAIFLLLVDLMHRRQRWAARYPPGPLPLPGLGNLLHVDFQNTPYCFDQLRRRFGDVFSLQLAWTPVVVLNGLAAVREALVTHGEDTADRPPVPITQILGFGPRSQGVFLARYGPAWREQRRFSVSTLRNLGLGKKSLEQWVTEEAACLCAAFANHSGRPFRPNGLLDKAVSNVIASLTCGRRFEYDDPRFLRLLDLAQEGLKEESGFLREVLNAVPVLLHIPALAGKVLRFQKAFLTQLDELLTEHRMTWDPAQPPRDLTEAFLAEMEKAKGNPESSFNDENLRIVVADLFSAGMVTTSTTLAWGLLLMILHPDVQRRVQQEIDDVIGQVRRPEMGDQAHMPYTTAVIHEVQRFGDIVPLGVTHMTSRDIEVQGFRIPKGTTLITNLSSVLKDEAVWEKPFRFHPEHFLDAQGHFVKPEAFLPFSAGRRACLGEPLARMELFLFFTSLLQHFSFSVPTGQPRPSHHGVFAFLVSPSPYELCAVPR

With `COC[C@@H](NC(C)=O)C(=O)NCc1ccc(Oc2cccc(OC(F)(F)F)c2)cc1` the “inhibition (INH)” value (Cytochrome P450 2D6) was “Not Active”, the selectivity ratio [1] was 29 and the inhibition (Rattus norvegicus [2]) was “Active”. For the same molecule, the selectivity ratio [3] was 6.2, the Ratio (Rattus norvegicus [4]) was 10 and the inhibition (CAD) was 44%. It also gave a V1/2 [5] of -81.3 mV, an ED50 (Mus musculus) of 41 mg/kg and an ED50 (Rattus norvegicus [6]) of 5.7 mg/kg. The ED50 (Rattus norvegicus [7]) was 8.3 mg/kg, the TD50 at 2 h [8] was 54 mg/kg and the Activity (Rattus norvegicus [9]) was “Toxic”. The selectivity ratio [10] was 9.5, the “inhibition (INH)” value [11] was “Active” and the inhibition [12] was “Active”. For the same molecule, the half-life [13] was 1.75 h, the IC50 [14] was 640 nM and the ED50 (Rattus norvegicus [15]) was 22 mg/kg. The Activity (Rattus norvegicus [16]) was “Toxic”, the V1/2 [17] was -48.99 mV and the Activity (Rattus norvegicus [18]) was “Toxic”. For the same molecule, the inhibition [19] was “Active”.
